Test results as given in ChEMBL document CHEMBL5321292, “Targeting Cytotoxic Agents through EGFR-Mediated Covalent Binding and Release” (J Med Chem, 2023).
Calls of active or inactive are those of the source. No cut-off for these calls is given here.

Assays:
[1] = Stability of compound assessed as formation of 5-fluorouracil by measuring half life
[2] = biological target: Epidermal growth factor receptor (Mus musculus, UniProt Q01279); experiment: Inhibition of C-terminal his6-tagged mouse EGFR by TR-FRET assay
Sequence of Epidermal growth factor receptor (Mus musculus, UniProt Q01279) (Q01279 whole entry): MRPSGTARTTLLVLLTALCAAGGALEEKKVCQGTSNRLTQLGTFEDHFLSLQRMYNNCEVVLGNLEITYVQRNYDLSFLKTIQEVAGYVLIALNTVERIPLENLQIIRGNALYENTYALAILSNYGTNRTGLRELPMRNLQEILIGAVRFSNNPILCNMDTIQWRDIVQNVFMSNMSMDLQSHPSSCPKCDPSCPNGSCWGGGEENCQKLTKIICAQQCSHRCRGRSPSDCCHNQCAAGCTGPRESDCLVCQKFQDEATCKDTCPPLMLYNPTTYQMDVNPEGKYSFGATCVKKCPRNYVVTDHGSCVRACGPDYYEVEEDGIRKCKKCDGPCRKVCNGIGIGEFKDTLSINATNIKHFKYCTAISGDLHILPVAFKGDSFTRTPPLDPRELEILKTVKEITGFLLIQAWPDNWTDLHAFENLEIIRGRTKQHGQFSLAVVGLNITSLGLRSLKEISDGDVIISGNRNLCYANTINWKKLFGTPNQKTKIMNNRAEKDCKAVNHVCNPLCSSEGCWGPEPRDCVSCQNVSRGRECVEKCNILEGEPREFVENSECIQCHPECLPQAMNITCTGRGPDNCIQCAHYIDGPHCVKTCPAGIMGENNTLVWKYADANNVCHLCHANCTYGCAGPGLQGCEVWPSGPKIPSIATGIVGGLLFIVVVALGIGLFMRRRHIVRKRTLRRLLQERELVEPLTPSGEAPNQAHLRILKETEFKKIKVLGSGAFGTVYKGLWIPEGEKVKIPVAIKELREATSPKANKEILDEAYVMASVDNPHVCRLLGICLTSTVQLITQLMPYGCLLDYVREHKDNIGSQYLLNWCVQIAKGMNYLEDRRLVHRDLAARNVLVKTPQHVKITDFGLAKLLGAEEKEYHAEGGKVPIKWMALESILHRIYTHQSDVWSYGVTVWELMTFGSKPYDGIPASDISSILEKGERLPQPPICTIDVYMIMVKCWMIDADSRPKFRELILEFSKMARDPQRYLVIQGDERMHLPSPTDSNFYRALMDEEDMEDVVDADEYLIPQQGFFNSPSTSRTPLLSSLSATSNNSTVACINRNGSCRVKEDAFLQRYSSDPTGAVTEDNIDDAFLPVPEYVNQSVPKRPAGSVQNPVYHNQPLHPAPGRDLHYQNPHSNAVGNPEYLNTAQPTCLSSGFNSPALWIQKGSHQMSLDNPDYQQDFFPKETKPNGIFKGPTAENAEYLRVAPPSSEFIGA

[3] = biological target: T1, Epidermal growth factor receptor (Homo sapiens, UniProt P00533); experiment: Inhibition of EGFR in human A-431 cells incubated for 2.5 hrs by HTRF analysis; format: cell-based
T1 sequence (P00533 whole entry): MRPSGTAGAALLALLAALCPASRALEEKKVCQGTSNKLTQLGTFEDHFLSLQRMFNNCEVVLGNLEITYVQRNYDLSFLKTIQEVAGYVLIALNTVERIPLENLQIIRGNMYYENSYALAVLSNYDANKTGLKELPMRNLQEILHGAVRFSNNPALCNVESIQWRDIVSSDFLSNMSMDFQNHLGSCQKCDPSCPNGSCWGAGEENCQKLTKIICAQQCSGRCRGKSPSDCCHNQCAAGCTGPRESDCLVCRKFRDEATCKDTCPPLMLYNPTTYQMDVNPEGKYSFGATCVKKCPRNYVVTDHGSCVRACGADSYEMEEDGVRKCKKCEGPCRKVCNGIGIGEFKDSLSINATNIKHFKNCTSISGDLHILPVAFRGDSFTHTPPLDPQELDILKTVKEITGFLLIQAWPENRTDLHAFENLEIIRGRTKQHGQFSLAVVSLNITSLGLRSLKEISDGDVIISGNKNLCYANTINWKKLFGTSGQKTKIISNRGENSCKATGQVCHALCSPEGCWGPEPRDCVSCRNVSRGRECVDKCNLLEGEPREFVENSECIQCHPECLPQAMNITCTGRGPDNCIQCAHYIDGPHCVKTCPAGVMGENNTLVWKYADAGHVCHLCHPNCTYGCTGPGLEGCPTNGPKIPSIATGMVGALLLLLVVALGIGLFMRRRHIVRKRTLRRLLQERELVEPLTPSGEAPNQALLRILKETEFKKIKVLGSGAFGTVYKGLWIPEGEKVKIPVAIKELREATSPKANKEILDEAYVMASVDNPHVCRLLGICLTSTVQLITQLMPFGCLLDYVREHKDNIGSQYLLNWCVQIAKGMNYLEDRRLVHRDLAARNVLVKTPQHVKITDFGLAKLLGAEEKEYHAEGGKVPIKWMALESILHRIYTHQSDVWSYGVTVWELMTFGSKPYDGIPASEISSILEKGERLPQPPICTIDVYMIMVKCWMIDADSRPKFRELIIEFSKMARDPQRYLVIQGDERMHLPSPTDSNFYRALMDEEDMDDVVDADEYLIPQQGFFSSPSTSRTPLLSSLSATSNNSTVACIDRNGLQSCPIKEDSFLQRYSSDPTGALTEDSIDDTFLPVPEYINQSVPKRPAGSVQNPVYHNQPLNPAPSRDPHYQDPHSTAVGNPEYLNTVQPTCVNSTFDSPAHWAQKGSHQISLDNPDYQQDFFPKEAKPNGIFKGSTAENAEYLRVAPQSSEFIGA
Method in brief: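 A431 cells plated at 20 000/well and allowed to adhere for 24 h. Treated 2.5 h in duplicate (0.1% DMSO), then stimulated with 100 ng/mL EGF for 30 min. Lysed 30 min at room temperature. HTRF measured pEGFR (Tyr1068) and total EGFR at 665/620 nm. Values taken as pEGFR/total EGFR ratio, expressed as % of 0 μM control.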

[4] = biological target: T1, Epidermal growth factor receptor; experiment: Inhibition of EGFR phosphorylation in human A-431 cells incubated for 4 hr
A-431 [5] = experiment: Antiproliferative activity against human A-431 cells assessed as cell growth inhibition measured after 72 hrs by SRB assay; format: functional, cell-based; conditions: A-431, read-out: pGI50 (converted)
[6] = biological target: T1, Epidermal growth factor receptor; experiment: Inhibition of EGFR phosphorylation in human A-431 cells at 10 uM incubated for 4 hr by Western blot analysis; format: cell-based
Method in brief: (§1)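 A431 cells treated for 4 h and lysed in Phosphosafe buffer with protease inhibitors. Western blot probed with anti-EGFR and anti-pEGFR primary antibodies (1:1000 in 5% BSA) plus a loading control, then HRP-conjugated secondary antibodies. Bands detected by ECL.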

[7] = biological target: T1, Epidermal growth factor receptor; experiment: Inhibition of EGFR phosphorylation in human A-431 cells at 1 uM incubated for 4 hr by Western blot analysis; format: cell-based
Method in brief: as §1

A-431 [8] = experiment: Antiproliferative activity against human A-431 cells assessed as cell growth inhibition measured after 72 hrs in presence of 5-fluorouracil by SRB assay; format: functional, cell-based; conditions: A-431, 72 h
Method in brief: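 A431 cells (ECACC) seeded day 0 at exponential-growth density in DMEM + 10% FBS. Compound diluted in medium and added day 1, final DMSO 0.1%. Incubated 72 h at 37 °C, 5% CO2. Fixed with 50% TCA at 4 °C for 1 h, stained with 0.4% SRB for 30 min, washed with 1% AcOH, solubilised in 10 mM Tris pH 10.5. Absorbance read at 570 nm.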

SMILES: O=C(/C=C/n1cc(F)c(=O)[nH]c1=O)Oc1ccc(Cl)cc1
- t1/2 [1]: 2.9 h

SMILES: COc1cc2ncnc(Nc3ccc(F)c(Cl)c3)c2cc1OC(=O)/C=C/n1cc(F)c(=O)[nH]c1=O
- IC50 [2]: 0.158 µM
- IC50 [3]: 0.0158 µM
- IC50 [4]: 0.0158 µM
- GI50 (A-431 [5]): 5.01 µM
- inhibition [6]: Active
- inhibition [7]: inactive

SMILES: N#Cc1ccc(OC(=O)/C=C/n2cc(F)c(=O)[nH]c2=O)cc1
- t1/2 [1]: 2.5 h

SMILES: O=C(/C=C/n1cc(F)c(=O)[nH]c1=O)Oc1ccc([N+](=O)[O-])cc1
- t1/2 [1]: 0.1 h

SMILES: COCCOCCOc1ccc(NC(=O)/C=C/n2cc(F)c(=O)[nH]c2=O)cc1
- t1/2 [1]: 10 h

SMILES: COc1cc2ncnc(Nc3ccc(F)c(Cl)c3)c2cc1NC(=O)/C=C/n1cc(F)c(=O)[nH]c1=O
- IC50 [2]: 0.0501 µM
- IC50 [3]: 2.51 µM
- IC50 [4]: 2.51 µM

SMILES: COc1cc2ncnc(Nc3ccc(F)c(Cl)c3)c2cc1OC(=O)/C=C/CN1CCCCC1
- IC50 (A-431 [8]): 0.631 µM
- inhibition [7]: Active

SMILES: O=C(/C=C/n1cc(F)c(=O)[nH]c1=O)Oc1ccc(F)cc1
- t1/2 [1]: 3 h

SMILES: O=C(/C=C/n1cc(F)c(=O)[nH]c1=O)Cc1ccccc1
- t1/2 [1]: ~ 36 hr

SMILES: COc1ccc(OC(=O)/C=C/n2cc(F)c(=O)[nH]c2=O)cc1
- t1/2 [1]: 36 h
